Results on 26 molecules are retold here after article PMC8693751 (RSC Advances, 2021).

Entries after “also recorded” stand apart in the source; their conditions may differ. Like-named read-outs stand apart in the source and are kept apart here.

For data set [1], the system named is L. amazonensis promastigotes. Nature of the data set: Leishmanicidal activity against promastigote forms, L. amazonensis. The format is cell-based, Leishmania amazonensis. A digest of the protocol:
(§1)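 Promastigotes (L. amazonensis WHOM/00LTB0016; L. infantum MHOM/MA/67/ITMAP-263) at 1 × 10⁶ cells/mL in Schneider's medium with 10% FBS were exposed to eight test compound levels (1.5–200 μg mL−1) for 72 h at 26 °C. Untreated cells were the negative control and miltefosine the standard.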

Data set [2] has as its system L. infantum promastigotes. Kind of data set: Leishmanicidal activity against promastigote forms, L. infantum. The format is cell-based, Leishmania infantum. A digest of the protocol: as §1
Data set [3] concerns L. amazonensis promastigotes. The note with it: cited from earlier work.
Data set [4] deals with L. infantum promastigotes. The note with it: cited from earlier work.
In data set [5] the test system is T. cruzi amastigotes (Tulahuen strain). Kind of data set: Amastigote assay. The format is cell-based. The note with it: Trypanosoma cruzi, L929, read-out: Amastigote, IC50. The essentials: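 Tulahuen T. cruzi expressing E. coli beta-galactosidase, grown in L-929 fibroblasts in RPMI 1640 without phenol red with 10% FBS and glutamine. Fibroblasts were seeded at 4.0 × 10³/well overnight (37 °C, 5% CO2), then given trypomastigotes at 4.0 × 10⁴/well for 2 h before the free parasites were removed. At 48 h, test compound in DMSO was added (0.625–20 μg mL−1, six levels, quadruplicate). After 7 days, 100 μM chlorophenol red β-D-galactopyranoside and 0.1% Nonidet P-40 were added overnight at 37 °C and A570 read as % growth inhibition. Benznidazole was the positive control; two independent experiments.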

Data set [6] relates to T. cruzi trypomastigotes. Kind of data set: Cell death assessment through flow cytometry. The format is cell-based, Trypanosoma cruzi. The note with it: for double-positive (double-stained) cells (upper right quadrant): 24 hours. A digest of the protocol: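 […] trypomastigotes taken from infected L929 supernatant were seeded at 4 × 10⁵/well in RPMI-1640 with test compound (in DMSO) at three levels, 37 °C for 24 h. Benznidazole was the positive control and medium the negative control. Cells were washed in PBS, placed in binding buffer, and labelled with propidium iodide (50 μg mL−1 solution) plus Annexin-FITC for 15 min at room temperature in the dark. 20000 events were acquired, in triplicate, and analysed by ANOVA with Dunnett's test (p < 0.05).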
(In general: Flow cytometry measures light scatter and fluorescence of single cells or particles in a stream.)

Data set [7] concerns LLC-MK2 cells. The note with it: read-out: LLC-MK2, CC50, cited from earlier work.
Where [8] appears, read: Leishmania amazonensis, 72 h, read-out: Promastigotes IC50L.Ama, 72 hours.
Where [9] appears, read: Leishmania infantum, 72 h, read-out: Promastigotes IC50L.Inf, 72 hours.
The mark [10] stands for this setting: read-out: IC50L.inf, earlier carboxylic acids.

With `CCOC(=O)CC1SC(=NN=Cc2ccc(Br)cc2)NC1=O` (centres unmarked) [2d, Ethyl 2-(2-(4-bromobenzylidene)hydrazono)-4-oxothiazolidine-5-acetate], the results for the IC50 in data set [1] (setting [8]) and in data set [2] (setting [9]) were 14.6 µM and 14.5 µM, respectively.
The like results for `CCOC(=O)CC1SC(=NN=Cc2ccccc2C)NC1=O` (centres unmarked) [2n, Ethyl 2-(2-(2-methylbenzylidene)hydrazono)-4-oxothiazolidine-5-acetate] were, in that order, 268 µM and 168 µM.
`CCOC(=O)c1csc(NN=Cc2ccccc2Cl)n1` [1b, Ethyl 2-(2-(2-chlorobenzylidene)hydrazinyl)thiazole-4-carboxylate]: the IC50 in data set [1] (setting [8]) is 27.9 µM; in data set [2] (setting [9]), 14.4 µM; in data set [3] (read-out: IC50L.ama, earlier carboxylic acids), 34.5 µM; in data set [4] (setting [10]), 59.5 µM.
With `CCOC(=O)c1csc(NN=Cc2ccccc2Br)n1` [1f, Ethyl 2-(2-(2-bromobenzylidene)hydrazinyl)thiazole-4-carboxylate], the IC50 in data set [1] (setting [8]) amounted to 23.3 µM; in data set [1] (read-out: Promastigotes IC50L.Ama, 72 hours), 24.3 µM; in data set [2] (setting [9]), 23.5 µM; in data set [5] it was 56.5 µM. Besides, the “cell death mechanism of T. cruzi” value in data set [6] (PI / Annexin-V staining) was “necrosis and apoptosis; also recorded: consistent with necrosis”. In data set [6] (at 4 × IC50 (1f 3.32 μM; BZD 141.6 μM)), the “double-positive (double-stained) cells (upper right quadrant)” value is reported as 17.58%.
For the molecule `CCCCCCCCCCCCCCCCOP(=O)([O-])OCC[N+](C)(C)C` [Miltefosine, reference compound], the CC50 in data set [7] (standard drug Miltefosine) is 12.3 µM. The IC50 is 36.3 µM in data set [3] (read-out: Promastigotes IC50L.Ama, standard drug Miltefosine) and 53.7 µM in data set [4] (read-out: Promastigotes IC50L.Inf, standard drug Miltefosine).
On to `CCOC(=O)CC1SC(=NN=Cc2ccc(C)cc2)NC1=O` (centres unmarked) [2m, Ethyl 2-(2-(4-methylbenzylidene)hydrazono)-4-oxothiazolidine-5-acetate], for which the IC50 came to 13.3 µM in data set [1] (setting [8]); 18.8 µM in data set [2] (setting [9]); 18.8 µM in data set [2] (read-out: Promastigotes IC50L.Inf, 72 hours).
Turning to `CCOC(=O)CC1SC(=NN=Cc2ccc([N+](=O)[O-])cc2)NC1=O` (centres unmarked) [2f, Ethyl 2-(2-(4-nitrobenzylidene)hydrazono)-4-oxothiazolidine-5-acetate], the values for the IC50 in data set [1] (setting [8]) and in data set [2] (setting [9]) were 57.5 µM and 325 µM, respectively.
As for `CCOC(=O)c1csc(NN=Cc2cccc(Cl)c2)n1` [1a, Ethyl 2-(2-(3-chlorobenzylidene)hydrazinyl)thiazole-4-carboxylate], the IC50 in data set [1] (setting [8]) was 189 µM; in data set [2] (setting [9]), 164 µM; in data set [5], 16.9 µM.
In the case of `CCOC(=O)c1csc(NN=Cc2ccc(OC)cc2)n1` [1c, Ethyl 2-(2-(4-methoxybenzylidene)hydrazinyl)thiazole-4-carboxylate], the IC50 in data set [1] (setting [8]) is 392 µM; in data set [2] (setting [9]), 332 µM; in data set [4] (setting [10]), 85.3 µM.
On to `CCOC(=O)CC1SC(=NN=Cc2ccccc2O)NC1=O` (centres unmarked) [2l, Ethyl 2-(2-(2-hydroxybenzylidene)hydrazono)-4-oxothiazolidine-5-acetate], for which the values for the IC50 in data set [1] (setting [8]) and in data set [2] (setting [9]) were 84.3 µM and 67.3 µM, respectively.
The like results for `CCOC(=O)CC1SC(=NN=Cc2ccccc2[N+](=O)[O-])NC1=O` (centres unmarked) [2h, Ethyl 2-(2-(2-nitrobenzylidene)hydrazono)-4-oxothiazolidine-5-acetate] were, in that order, 17 µM and 295 µM.
On to `CCOC(=O)c1csc(NN=C(C)c2ccccc2)n1` [1g, Ethyl 2-(2-(1-phenylethylidene)hydrazinyl)thiazole-4-carboxylate], for which the IC50 in data set [1] (setting [8]) worked out at 43 µM; in data set [2] (setting [9]), 37.4 µM; in data set [5], 40.7 µM.
Turning to `CCOC(=O)CC1SC(=NN=Cc2ccc(OC)cc2)NC1=O` (centres unmarked) [2i, Ethyl 2-(2-(4-methoxybenzylidene)hydrazono)-4-oxothiazolidine-5-acetate], the IC50 in data set [1] (setting [8]) is 169 µM; in data set [2] (setting [9]), 147 µM.
On the same counts, the results for `CCOC(=O)CC1SC(=NN=Cc2cccc(Br)c2)NC1=O` (centres unmarked) [2e, Ethyl 2-(2-(3-bromobenzylidene)hydrazono)-4-oxothiazolidine-5-acetate] are 120 µM and 116 µM.
Consider `CCOC(=O)CC1SC(=NN=Cc2ccccc2)NC1=O` (centres unmarked) [2a, Ethyl 2-((2-benzylidene)hydrazono)-4-oxothiazolidine-5-acetate], for which the values for the IC50 in data set [1] (setting [8]) and in data set [2] (setting [9]) were 367 µM and 365 µM, respectively.
In the case of `CCOC(=O)c1csc(NN=Cc2cccc(OC)c2)n1` [1d, Ethyl 2-(2-(3-methoxybenzylidene)hydrazinyl)thiazole-4-carboxylate], the results for the IC50 in data set [1] (setting [8]) and in data set [2] (setting [9]) were 159 µM and 104 µM, respectively.
The like results for `COC(=O)CC1SC(=NN=Cc2ccc(Cl)cc2)NC1=O` (centres unmarked) [2b, Methyl 2-(2-(4-chlorobenzylidene)hydrazono)-4-oxothiazolidine-5-acetate] were, in that order, 91.4 µM and 33.2 µM.
On the same counts, the results for `CCOC(=O)CC1SC(=NN=Cc2ccccc2OC)NC1=O` (centres unmarked) [2j, Ethyl 2-(2-(2-methoxybenzylidene)hydrazono)-4-oxothiazolidine-5-acetate] are 186 µM and 236 µM.
The like results for `CCOC(=O)CC1SC(=NN=Cc2cccc([N+](=O)[O-])c2)NC1=O` (centres unmarked) [2g, Ethyl 2-(2-(3-nitrobenzylidene)hydrazono)-4-oxothiazolidine-5-acetate] were, in that order, 309 µM and 329 µM.
Consider `CCOC(=O)CC1SC(=NN=Cc2ccccc2Cl)NC1=O` (centres unmarked) [2c, Ethyl 2-(2-(2-chlorobenzylidene)hydrazono)-4-oxothiazolidine-5-acetate], for which the IC50 stood at 114 µM in data set [1] (setting [8]) and 129 µM in data set [2] (setting [9]).
As to `O=C(Cn1ccnc1[N+](=O)[O-])NCc1ccccc1` [BZD, Benznidazole, reference compound], the cytotoxic concentration (CC50) in data set [7] (standard drug BZD) was 615 µM. Moreover, the IC50 in data set [5] worked out at 5.65 µM. Moreover, the “double-positive (double-stained) cells (upper right quadrant)” value in data set [6] (at 2 × IC50 (1f 1.66 μM; BZD 70.8 μM)) worked out at 19.56%.
As for `CCOC(=O)c1csc(NN=Cc2cccc(Br)c2)n1` [1e, Ethyl 2-(2-(3-bromobenzylidene)hydrazinyl)thiazole-4-carboxylate], the IC50 is 246 µM in data set [1] (setting [8]) and 170 µM in data set [2] (setting [9]).
The like results for `CCOC(=O)CC1SC(=NN=Cc2ccc(O)c(OC)c2)NC1=O` (centres unmarked) [2p, Ethyl 2-(2-(4-hydroxy-3-methoxybenzylidene)hydrazono)-4-oxothiazolidine-5-acetate] were, in that order, 233 µM and 320 µM.
The like results for `CCOC(=O)CC1SC(=NN=C2CCCc3ccccc32)NC1=O` (centres unmarked) [2o, Ethyl 2-((2-(3,4-dihydronaphthalen-1(2H)-ylidene))hydrazono)-4-oxo-thiazolidin-5-acetate] were, in that order, 180 µM and 176 µM.
The like results for `CCOC(=O)CC1SC(=NN=Cc2cccc(O)c2)NC1=O` (centres unmarked) [2k, Ethyl 2-(2-(3-hydroxybenzylidene)hydrazono)-4-oxothiazolidine-5-acetate] were, in that order, 364 µM and 370 µM.
On to `CCOC(=O)c1csc(NN=Cc2ccco2)n1` [1h, Ethyl 2-(2-(furan-2-ylmethylene)hydrazinyl)thiazole-4-carboxylate], for which the results for the IC50 in data set [1] (setting [8]), in data set [2] (setting [9]) and in data set [5] were 451 µM, 374 µM and 75.4 µM, respectively.

In general, CC50 refers to the concentration giving 50% cytotoxicity.
